# Reference: ChEMBL document CHEMBL1144557, “The novel C-5 aryl, alkenyl, and alkynyl substituted uracil derivatives of L-ascorbic acid: synthesis, cytostatic, and antiviral activity evaluations” (Bioorg Med Chem, 2007)
# Legend:
# Human alphaherpesvirus 1 [1] = experiment: Antiviral activity against HSV1 TK- KOS ACV-induced cytopathogenicity in E6SM cells; type: functional; conditions: Human alphaherpesvirus 1, KOS
# Coxsackievirus B4 = experiment: Antiviral activity against Coxsackie virus B4-induced cytopathogenicity in Vero cells; type: functional; conditions: Enterovirus B
# L1210 = experiment: Antiproliferative activity against mouse L1210 cells; type: functional, cell-based
# Outline: (§1)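 Suspension cells seeded at 50 × 10³ cells/well with a range of test compound concentrations. Cell number counted with a Coulter counter after 2 days (L1210) or 3 days (Molt4/C8, CEM). IC50 is the concentration that cuts cell growth by 50% versus untreated controls, read from plots of cell number (% of control) against concentration.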
# WI-38 = experiment: Antiproliferative activity against human WI38 cells after 72 hrs by MTT assay; type: functional, cell-based; conditions: WI-38, 72 h
# Outline: (§2)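 Monolayers grown in DMEM with 10% FBS, 2 mM L-glutamine and penicillin/streptomycin at 37 °C, 5% CO2. Seeded at 1 × 10⁴–3 × 10⁴ cells/mL on day 0. Compounds from 0.04 M DMSO stocks added at five 10-fold dilutions (10⁻⁸–10⁻⁴ M final), with matched DMSO controls, for 72 h. MTT added for 4 h, formazan dissolved in DMSO, absorbance read at 570 nm. Percentage growth calculated against time-zero and untreated OD. IC50 is 50% inhibition of proliferation.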
# Sindbis virus = experiment: Antiviral activity against Sindbis virus-induced cytopathogenicity in Vero cells; type: functional
# [2] = Antiproliferative activity against human Molt4/C8 cells; type: functional, cell-based; conditions: MOLT-4; outline: as §1
# CCRF-CEM = experiment: Antiproliferative activity against human CEM cells; type: functional, cell-based; outline: as §1
# [3] = Cytotoxicity against E6SM cells; type: cell-based; conditions: human, read-out: MCC
# Outline: (§3)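 Cells seeded at 5 × 10³ cells/well and exposed to medium containing a range of test compound concentrations. After 3 days at 37 °C, cell morphology examined microscopically. Reported as minimum cytotoxic concentration (MCC), the concentration causing a microscopically detectable alteration of normal cell morphology.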
# Human alphaherpesvirus 2 [4] = experiment: Antiviral activity against HSV2 G-induced cytopathogenicity in E6SM cells; type: functional; conditions: Human alphaherpesvirus 2, G
# Human alphaherpesvirus 1 [5] = experiment: Antiviral activity against HSV1 KOS-induced cytopathogenicity in E6SM cells; type: functional; conditions: Human alphaherpesvirus 1, KOS
# MCF7 = experiment: Antiproliferative activity against human MCF7 cells after 72 hrs by MTT assay; type: functional, cell-based; conditions: MCF7, 72 h; outline: as §2
# [6] = tested on: Vesicular stomatitis virus; experiment: Antiviral activity against in Vesicular stomatitis virus-induced cytopathogenicity in E6SM cells; type: functional
# HeLa = experiment: Antiproliferative activity against human HeLa cells after 72 hrs by MTT assay; type: functional, cell-based; outline: as §2
# SW-620 = experiment: Antiproliferative activity against human SW620 cells after 72 hrs by MTT assay; type: functional, cell-based; conditions: SW-620, 72 h; outline: as §2
# MIA PaCa-2 = experiment: Antiproliferative activity against human MiaPaCa2 cells after 72 hrs by MTT assay; type: functional, cell-based; outline: as §2
# Punta Toro virus = experiment: Antiviral activity against Punta Toro virus-induced cytopathogenicity in Vero cells; type: functional
# [7] = tested on: Vesicular stomatitis virus; experiment: Antiviral activity against in Vesicular stomatitis virus- induced cytopathogenicity in HeLa cells; type: functional
# HEp-2 = experiment: Antiproliferative activity against human Hep2 cells after 72 hrs by MTT assay; type: functional, cell-based; conditions: HEp-2, 72 h; outline: as §2
# Human alphaherpesvirus 1 [8] = experiment: Antiviral activity against HSV1 KOS-induced cytopathogenicity in HEL cells; type: functional; conditions: Human alphaherpesvirus 1, KOS
# [9] = Cytotoxicity against HEL cells; type: cell-based; conditions: human; outline: as §3
# Human alphaherpesvirus 1 [10] = experiment: Antiviral activity against HSV1 TK- KOS ACV -induced cytopathogenicity in HEL cells; type: functional; conditions: Human alphaherpesvirus 1, KOS
# Human alphaherpesvirus 2 [11] = experiment: Antiviral activity against HSV2 G-induced cytopathogenicity in HEL cells; type: functional; conditions: Human alphaherpesvirus 2, G
# [12] = tested on: Vesicular stomatitis virus; experiment: Antiviral activity against in Vesicular stomatitis virus-induced cytopathogenicity in HEL cells; type: functional
# [13] = Homo sapiens, MIA PaCa-2, 72 h, read-out: IC50
SMILES,MIC (Human alphaherpesvirus 1 [1]) [µM],MIC (Coxsackievirus B4) [µM],IC50 (L1210) [µM],IC50 (WI-38) [µM],MIC (Sindbis virus) [µM],IC50 [2] [µM],IC50 (CCRF-CEM) [µM],MCC [3] [µM],MIC (Human alphaherpesvirus 2 [4]) [µM],MIC (Human alphaherpesvirus 1 [5]) [µM],IC50 (MCF7) [µM],MIC [6] [µM],IC50 (HeLa) [µM],IC50 (SW-620) [µM],IC50 (MIA PaCa-2; [13]) [µM],MIC (Punta Toro virus) [µM],MIC [7] [µM],IC50 (HEp-2) [µM],further results
O=C1O/C(=C\Cn2cc(-c3ccccc3)c(=O)[nH]c2=O)C(OCc2ccccc2)=C1OCc1ccccc1,> 157,> 157,142,28,> 157,159,122,787,> 157,> 157,18,157,25,21,18,> 157,> 157,22,
O=C1O/C(=C(\Br)Cn2c(Br)c(/C=C/Br)c(=O)[nH]c2=O)C(OCc2ccccc2)=C1OCc1ccccc1,> 116,> 116,32,49,> 116,110,91,578,> 116,> 116,15,> 116,22,≥ 100,20,> 116,> 116,22,
C#Cc1cn(C/C=C2\OC(=O)C(O)=C2O)c(=O)[nH]c1=O,,> 4,15,11,> 4,37,23,,,,13,,13,17,13,4,> 4,12,MIC (Human alphaherpesvirus 1 [8]): > 4 µM; MCC [9]: 20 µM; MIC (Human alphaherpesvirus 1 [10]): > 4 µM; MIC (Human alphaherpesvirus 2 [11]): > 4 µM; MIC [12]: > 4 µM
CC#Cc1cn(C/C=C2\OC(=O)C(OCc3ccccc3)=C2OCc2ccccc2)c(=O)[nH]c1=O,> 0.4,1.6,0.47,0.2,1.6,0.78,0.77,2,> 0.4,> 0.4,0.2,> 0.4,0.2,0.3,,> 1.6,1.6,0.7,IC50 (MIA PaCa-2; mia paca-2): 0.5 µM
